Experimental data from different studies.
Compare with care: the assays were run in different laboratories.
Target: Uncharacterized serine/threonine-protein kinase SBK3 (SBK3, Homo sapiens, UniProt P0C264)
Residues used in one study (P0C264 1-359): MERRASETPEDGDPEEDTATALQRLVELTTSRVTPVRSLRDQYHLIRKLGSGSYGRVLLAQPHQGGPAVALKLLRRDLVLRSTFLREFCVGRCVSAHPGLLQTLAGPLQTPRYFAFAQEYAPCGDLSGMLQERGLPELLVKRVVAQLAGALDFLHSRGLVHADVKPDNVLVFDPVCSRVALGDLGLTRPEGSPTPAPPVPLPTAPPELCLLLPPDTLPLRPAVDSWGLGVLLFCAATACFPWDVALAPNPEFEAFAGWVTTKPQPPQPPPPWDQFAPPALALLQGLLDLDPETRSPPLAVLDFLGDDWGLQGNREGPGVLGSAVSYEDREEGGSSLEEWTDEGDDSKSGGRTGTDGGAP

`C=CC(=O)N1CCC(C(=O)NCC(=O)N2CCN(c3nc(-c4cnc(N)nc4C(F)F)nc(N4CCOCC4)n3)CC2)CC1` gave a remaining binding of 87% (binding; competition with immobilised ligand; 1 µM).
With `Nc1ncc2c(n1)-c1c([nH]c3ccc(C#CC4CC4)cc13)CCCC2` the remaining binding was 100% (binding; competition with immobilised ligand; 1 µM).
With `O=C(c1ccc(Nc2ncc(Cl)c(-c3cc4ccccc4s3)n2)cc1)N1CCC(N2CCCC2)CC1` the remaining binding was 86% (binding; competition with immobilised ligand; 1 µM).
`CN(CCCC(F)(F)F)c1nccc(-c2cnn3ncccc23)n1` has a remaining binding of 42% (binding; 1 µM).
`COc1ccc2c(c1)O[C@H](c1ccc(OC)c(OC)c1)C[C@@H]2NC(=O)C1(c2ccc3c(c2)OC(F)(F)O3)CC1` has a remaining binding of 100% (cell-free assay; competition with immobilised ligand; 1 µM).
`COc1cnc(Nc2cccc(S(N)(=O)=O)c2)nc1N1CCN(c2ccccc2)C(=O)C1` gave a remaining binding of 64% (binding; competition with immobilised ligand; 1 µM).
The remaining binding of `COCCOc1nc(-c2ccc(Cl)nc2)nc2c1CN(C(=O)c1ncn3ccccc13)CC2` is reported as 100% (cell-free assay; competition with immobilised ligand; 0.1 µM).
`CN(C)c1ncc(F)c(-c2cnn3ncccc23)n1` has a remaining binding of 74% (binding; 1 µM).
`C[C@@H](c1ccc(-n2cnc3c(N)ncnc32)cc1)N1CCc2nn(C)c(Cc3ccccc3)c2C1=O` gave a remaining binding of 99% (binding; competition with immobilised ligand; 0.1 µM).
The remaining binding of `O=S(=O)(NC1CCC(c2cc(F)ccc2F)(S(=O)(=O)c2ccc(Cl)cc2)CC1)C(F)(F)F` (stereo not drawn) is reported as 93% (cell-free assay; competition with immobilised ligand; 1 µM).
`Cc1cnn2ncc(-c3ccnc(N(C)C)n3)c2c1` gave a remaining binding of 26% (binding; 1 µM).
For `O=C(NCC1CCOCC1)c1n[nH]cc1NC(=O)c1c(F)cccc1F`, the remaining binding was 68% (binding; competition with immobilised ligand; 1 µM).
For `O=C(Nc1ccc(Oc2ccc(F)cc2)cc1)N1CCc2ncccc2[C@H]1c1ccc(F)cc1`, the remaining binding was 70% (cell-free assay; competition with immobilised ligand; 1 µM).
For `O=C(NCCCN1CCOCC1)c1ccc(Nc2ncc(Cl)c(-c3ccc(Cl)s3)n2)cc1`, the remaining binding was 79% (binding; competition with immobilised ligand; 1 µM).
With `CO[C@@H](C)c1c(Nc2ccc([C@@H](N(C)C(=O)C3CCS(=O)(=O)CC3)C(F)(F)F)cc2)cnc2cc(Cl)nn12` the remaining binding was 81% (cell-free assay; competition with immobilised ligand; 1 µM).
With `N[C@H]1CCN(c2nccc(-c3cnn4ncccc34)n2)C1` the remaining binding was 100% (binding; 1 µM).
For `CCCCN(CCCC)C(=O)CN1C[C@@H](c2cc(OC)c3c(c2)OCO3)[C@H](C(=O)O)[C@H]1CC(C)(C)CCC`, the remaining binding was 100% (cell-free assay; competition with immobilised ligand; 1 µM).
The remaining binding of `CN(c1nccc(-c2cnn3ncccc23)n1)C1CC1` is reported as 100% (binding; 1 µM).
The remaining binding of `O=C(c1ccc(Nc2nccc(-c3cc4ccccc4s3)n2)cc1)N1CCC(N2CCCC2)CC1` is reported as 88% (binding; competition with immobilised ligand; 1 µM).
With `COc1cnc(Nc2cccc(S(N)(=O)=O)c2)nc1N1CCN(c2ccccc2)CC1` the remaining binding was 100% (binding; competition with immobilised ligand; 1 µM).
For `C[C@@H]1CCN(c2nccc(-c3cnn4ncccc34)n2)C1`, the remaining binding was 99% (binding; 1 µM).
